Test results from PMC10825549 (JID Innovations, 2023).
Where “and” joins values, the source holds several entries; their conditions need not be identical. Identical values can stand only once. Entries after “also recorded” stand apart in the source; their conditions may differ.

What was measured:
TYK2 = TYK2 (Homo sapiens, UniProt P29597); test: Inhibition of catalytic domain activity, TYK2; type: biochemical
In short: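 Z′-LYTE biochemical kinase assay run by the vendor per manufacturer's protocol. Each kinase plate carried 0%/100% phosphorylation and 0%/100% inhibition controls. Development-reaction and compound-fluorescence interference controls at each compound concentration. n = 1 per kinase.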

Jak2/2 = test: Inhibition of GM-CSF-induced STAT phosphorylation in PBMCs; type: cell-based, human
In short: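 Ficoll-isolated human PBMCs, cryopreserved, thawed into RPMI/10% heat-inactivated FBS assay medium, 200,000 cells/well. Serially diluted test compound (final 20 μM to 2 × 10−6 μM) or 0.1% DMSO vehicle preincubated 1 h at 37 °C. Cytokine then added for 5–10 min, followed by 30 min shaking at 4 °C and lysis. Phospho-STAT5/STAT4 by MSD immunoassay, phospho-STAT1 by ELISA. IC50 reported as mean ± SD.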

[1] = Metabolic stability in liver microsomes; type: in vitro ADME; details: human
In short: (§1)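 Test compound from 1 mM DMSO solution preincubated 5 min with dog, human, monkey, rat or minipig liver microsomes. NADPH (10 mM) then added. Reactions stopped at 0, 5, 15 and 30 min with 0.05% formic acid in acetonitrile containing loperamide internal standard. Supernatants analysed by LC-MS/MS; n = 1 per microsome species.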

[2] = Metabolic stability in liver microsomes; type: in vitro ADME; details: rat
In short: as §1

[3] = Metabolic stability in liver microsomes; type: in vitro ADME; details: mouse
[4] = Metabolic stability in liver microsomes; type: in vitro ADME; details: monkey
In short: as §1

[5] = Metabolic stability in liver microsomes; type: in vitro ADME; details: minipig
In short: as §1

CYP2C19 = CYP2C19 (Homo sapiens, UniProt P33261); test: Cytochrome P450 phenotyping; type: in vitro ADME; details: recombinant human CYP2C19; with NADPH; 60 minutes; n = 1
CYP3A4 = CYP3A4 (Homo sapiens, UniProt P08684); test: Cytochrome P450 phenotyping; type: in vitro ADME; details: recombinant human CYP3A4; with NADPH; 30 minutes; n = 1
In short: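 Recombinant human CYP3A4 was prepared at 100 nM, and a 2 μM dosing solution of test compound in DMSO was added on ice. After prewarming, 8 mM NADPH solution or blank buffer was added for 30 minutes. Acetonitrile with internal standard stopped the reaction. The plate was shaken and centrifuged, and the supernatant was analysed by LC-MS/MS; n = 1.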

[6] = 7-day minipig study: plasma pharmacokinetics; type: in vivo
minipig = test: 28-day minipig repeat exposure study: toxicology; type: in vivo; details: topical solution daily for 28 days, 0, 40, 80 and 160 mg/day
In short: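 GLP repeat-dose dermal study in minipigs. Topical solution given daily for 28 days at 0, 40, 80 and 160 mg/day. Left on skin 20–22 h each day, then the site was wiped clean with a moist towel. Dermal tolerability and toxicokinetics assessed.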

[7] = system: participants with atopic dermatitis; test: Phase 2a study ATI-1777-AD-201: safety; type: in vivo, human
In short: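 Adults with moderate/severe AD applied 2% solution or vehicle twice daily for 4 weeks. TEAEs: onset on/after first dose and before last dose […], counted once per preferred term and system organ class. Also assessed serious AEs, labs, vital signs, physical exams, 12-lead ECG. Full analysis set; safety reviewed every 4 weeks.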

[8] = male, plasma, topical, 160 mg/day
[9] = TEAE, full analysis set, n = 23

Chain of CYP3A4 (P08684 whole entry): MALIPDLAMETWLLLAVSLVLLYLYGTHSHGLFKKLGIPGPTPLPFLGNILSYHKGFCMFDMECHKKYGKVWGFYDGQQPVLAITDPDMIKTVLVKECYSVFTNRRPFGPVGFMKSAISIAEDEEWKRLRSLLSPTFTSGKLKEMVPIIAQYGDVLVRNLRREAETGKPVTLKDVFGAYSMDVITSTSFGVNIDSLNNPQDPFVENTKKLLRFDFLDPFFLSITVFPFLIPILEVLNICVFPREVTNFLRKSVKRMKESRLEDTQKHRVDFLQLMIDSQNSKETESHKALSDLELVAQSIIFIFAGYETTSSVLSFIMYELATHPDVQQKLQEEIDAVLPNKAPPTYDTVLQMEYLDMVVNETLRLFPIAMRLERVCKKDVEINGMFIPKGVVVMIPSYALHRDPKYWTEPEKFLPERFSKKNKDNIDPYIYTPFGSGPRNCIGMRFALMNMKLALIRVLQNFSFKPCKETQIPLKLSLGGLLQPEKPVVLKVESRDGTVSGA
Chain of TYK2 (P29597 897-1176 limits assumed): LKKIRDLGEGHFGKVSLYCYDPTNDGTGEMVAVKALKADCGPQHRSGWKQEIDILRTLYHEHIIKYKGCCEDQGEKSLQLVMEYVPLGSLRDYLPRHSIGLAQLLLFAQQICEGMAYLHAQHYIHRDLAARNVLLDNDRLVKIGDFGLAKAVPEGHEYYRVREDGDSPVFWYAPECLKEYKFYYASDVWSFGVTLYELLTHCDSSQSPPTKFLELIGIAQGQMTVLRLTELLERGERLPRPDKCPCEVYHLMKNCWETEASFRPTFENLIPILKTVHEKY
Chain of CYP2C19 (P33261 whole entry): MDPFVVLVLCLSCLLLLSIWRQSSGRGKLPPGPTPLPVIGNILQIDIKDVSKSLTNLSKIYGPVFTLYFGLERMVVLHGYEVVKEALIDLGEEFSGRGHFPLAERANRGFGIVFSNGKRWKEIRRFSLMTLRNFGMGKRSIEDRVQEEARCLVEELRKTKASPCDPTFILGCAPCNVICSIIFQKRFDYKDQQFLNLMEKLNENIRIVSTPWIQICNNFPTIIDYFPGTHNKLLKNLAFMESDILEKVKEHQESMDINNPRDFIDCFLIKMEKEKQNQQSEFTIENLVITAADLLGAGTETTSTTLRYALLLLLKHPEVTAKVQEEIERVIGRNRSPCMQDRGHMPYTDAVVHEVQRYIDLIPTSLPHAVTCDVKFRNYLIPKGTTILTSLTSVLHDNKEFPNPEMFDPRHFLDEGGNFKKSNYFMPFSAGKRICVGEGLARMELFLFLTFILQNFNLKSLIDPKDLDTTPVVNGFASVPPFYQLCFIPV

SMILES: CCOC(=O)c1cnc2[nH]ccc2c1N[C@@H]1CCCN(C(=O)CC#N)C1 [ATI-1777, ethyl (R)-4-((1-(2-cyanoacetyl)piperidin-3-yl)amino)-1H-pyrrolo[2,3-b]pyridine-5-carboxylate]
- IC50 (TYK2): 19 nM
- Fold Jak1/3 (Jak2/2; GM-CSF, Jak2/2 vs Jak1/3): 41.8 fold
- IC50 (Jak2/2; Homo sapiens, PBMC, read-out: IC50 Mean ± SD): 794 ± 121 nM
- CLint scaled [1]: 200 mL/min/kg
- microsomal CLint [1]: 74 µL/min/mg
- half-life ([1]; T1/2, Study 1, n = 1): 8.71 min
- half-life ([1]; T1/2, Study 2, n = 1): 19 min
- CLint scaled [2]: 370 mL/min/kg
- microsomal CLint [2]: 52 µL/min/mg
- half-life ([2]; T1/2, Study 1, n = 1): 6.7 min
- half-life ([2]; T1/2, Study 2, n = 1): 27 min
- CLint scaled [3]: 3280 mL/min/kg
- half-life [3]: 1.66 min
- CLint scaled [4]: 939 mL/min/kg
- microsomal CLint [4]: 264 µL/min/mg
- half-life ([4]; T1/2, Study 1, n = 1): 2.16 min
- half-life ([4]; T1/2, Study 2, n = 1): 5 min
- CLint scaled [5]: 365 mL/min/kg
- microsomal CLint [5]: 295 µL/min/mg
- half-life ([5]; T1/2, Study 1, n = 1): 2.85 min
- half-life ([5]; T1/2, Study 2, n = 1): 5 min
- Percentage Remaining (CYP2C19): 75.5%
- Percentage Remaining (CYP3A4): 0.56%
- systemic exposure ([6]; 2% solution, 7 consecutive days, LLOQ = 0.5 ng/ml, at most time points): unquantifiable
- concentration at 0 h [6, 8]: 0 ng/mL
- concentration at 1 h [6, 8]: 0 ng/mL
- concentration at 2 h [6, 8]: 0.387 ng/mL
- concentration at 4 h [6, 8]: 0.221 ng/mL
- concentration at 8 h [6, 8]: 0.391 ng/mL
- concentration at 12 h [6, 8]: 0 ng/mL
- concentration at 24 h [6, 8]: 0 ng/mL
- ATI-1777–related effects / adverse effects (minipig): No ATI-1777–related effects were noted at any dose; also recorded: did not present any adverse effects
- deaths, serious adverse events, TEAEs of special interest ([7]; 2% topical solution twice daily, 4 weeks): No deaths or serious adverse events were reported; also recorded: No deaths or treatment-emergent AEs (TEAEs) of special interest; also recorded: No deaths or serious AEs were reported
- AEs reported, proportion of participants ([7]; 2% topical solution twice daily, 4 weeks, n = 23): 39.1%
- Acrochordon, Number of Events ([7]; TEAE, PT, n = 23): 1
- Acrochordon, Number of Subjects ([7]; TEAE, PT, n = 23): 1 (4.3) n (%)
- Amylase increased, Number of Events ([7]; TEAE, PT, n = 23): 1
- Amylase increased, Number of Subjects ([7]; TEAE, PT, n = 23): 1 (4.3) n (%)
- Application site irritation, Number of Events ([7]; TEAE, PT, n = 23): 0
- Application site irritation, Number of Subjects ([7]; TEAE, PT, n = 23): 0 n (%)
- Application site pruritus, Number of Events ([7]; TEAE, PT, n = 23): 1
- Application site pruritus, Number of Subjects ([7]; TEAE, PT, n = 23): 1 (4.3) n (%)
- Atrial fibrillation, Number of Events ([7]; TEAE, PT, n = 23): 1
- Atrial fibrillation, Number of Subjects ([7]; TEAE, PT, n = 23): 1 (4.3) n (%)
- Blood CPK increased, Number of Events ([7]; TEAE, PT, n = 23): 2
- Blood CPK increased, Number of Subjects ([7]; TEAE, PT, n = 23): 2 n (%) and 2 (8.7) n (%)
- COVID-19, Number of Events ([7]; TEAE, PT, n = 23): 0
- COVID-19, Number of Subjects ([7]; TEAE, PT, n = 23): 0 n (%)
- Candida infection, Number of Events ([7]; TEAE, PT, n = 23): 1
- Candida infection, Number of Subjects ([7]; TEAE, PT, n = 23): 1 (4.3) n (%)
- Dizziness, Number of Events ([7]; TEAE, PT, n = 23): 1
- Dizziness, Number of Subjects ([7]; TEAE, PT, n = 23): 1 (4.3) n (%)
- Folliculitis, Number of Events ([7]; TEAE, PT, n = 23): 1
- Folliculitis, Number of Subjects ([7]; TEAE, PT, n = 23): 1 (4.3) n (%)
- Food poisoning, Number of Events ([7]; TEAE, PT, n = 23): 1
- Food poisoning, Number of Subjects ([7]; TEAE, PT, n = 23): 1 (4.3) n (%)
- Headache, Number of Events ([7]; TEAE, PT, n = 23): 2
- Headache, Number of Subjects ([7]; TEAE, PT, n = 23): 2 n (%) and 2 (8.7) n (%)
- Lipase increased, Number of Events ([7]; TEAE, PT, n = 23): 1
- Lipase increased, Number of Subjects ([7]; TEAE, PT, n = 23): 1 (4.3)1 n (%)
- Oropharyngeal pain, Number of Events ([7]; TEAE, PT, n = 23): 0
- Oropharyngeal pain, Number of Subjects ([7]; TEAE, PT, n = 23): 0 n (%)
- Pharyngitis streptococcal, Number of Events ([7]; TEAE, PT, n = 23): 0
- Pharyngitis streptococcal, Number of Subjects ([7]; TEAE, PT, n = 23): 0 n (%)
- Rash, Number of Events ([7]; TEAE, PT, n = 23): 0
- Rash, Number of Subjects ([7]; TEAE, PT, n = 23): 0 n (%)
- SARS-CoV-2 test positive, Number of Events ([7]; TEAE, PT, n = 23): 0
- SARS-CoV-2 test positive, Number of Subjects ([7]; TEAE, PT, n = 23): 0 n (%)
- Sinus congestion, Number of Events ([7]; TEAE, PT, n = 23): 0
- Sinus congestion, Number of Subjects ([7]; TEAE, PT, n = 23): 0 n (%)
- Skin fragility, Number of Events ([7]; TEAE, PT, n = 23): 0
- Skin fragility, Number of Subjects ([7]; TEAE, PT, n = 23): 0 n (%)
- Somnolence, Number of Events ([7]; TEAE, PT, n = 23): 0
- Somnolence, Number of Subjects ([7]; TEAE, PT, n = 23): 0 n (%)
- Tinea infection, Number of Events ([7]; TEAE, PT, n = 23): 1
- Tinea infection, Number of Subjects ([7]; TEAE, PT, n = 23): 1 (4.3) n (%)
- Transaminases increased, Number of Events ([7]; TEAE, PT, n = 23): 1
- Transaminases increased, Number of Subjects ([7]; TEAE, PT, n = 23): 1 (4.3) n (%)
- Urinary tract infection, Number of Events ([7]; TEAE, PT, n = 23): 1
- Urinary tract infection, Number of Subjects ([7]; TEAE, PT, n = 23): 1 n (%) and 1 (4.3) n (%)
- Cardiac disorders, Number of Events ([7]; TEAE, SOC, n = 23): 1
- Cardiac disorders, Number of Subjects ([7]; TEAE, SOC, n = 23): 1 (4.3) n (%)
- Gastrointestinal disorders, Number of Events ([7]; TEAE, SOC, n = 23): 1
- Gastrointestinal disorders, Number of Subjects ([7]; TEAE, SOC, n = 23): 1 (4.3) n (%)
- General disorders and administration site conditions, Number of Events ([7]; TEAE, SOC, n = 23): 1
- General disorders and administration site conditions, Number of Subjects ([7]; TEAE, SOC, n = 23): 1 (4.3) n (%)
- Infections and infestations, Number of Events ([7]; TEAE, SOC, n = 23): 4
- Infections and infestations, Number of Subjects ([7]; TEAE, SOC, n = 23): 3 (13.0) n (%)
- Investigations, Number of Events ([7]; TEAE, SOC, n = 23): 5
- Investigations, Number of Subjects ([7]; TEAE, SOC, n = 23): 3 (13.0) n (%)
- Neoplasms benign, malignant, and unspecified (including cysts and polyps), Number of Events ([7]; TEAE, SOC, n = 23): 1
- Neoplasms benign, malignant, and unspecified (including cysts and polyps), Number of Subjects ([7]; TEAE, SOC, n = 23): 1 (4.3) n (%)
- Nervous system disorders, Number of Events ([7]; TEAE, SOC, n = 23): 3
- Nervous system disorders, Number of Subjects ([7]; TEAE, SOC, n = 23): 3 (13.0) n (%)
- Respiratory, thoracic, and mediastinal disorders, Number of Events ([7]; TEAE, SOC, n = 23): 0
- Respiratory, thoracic, and mediastinal disorders, Number of Subjects ([7]; TEAE, SOC, n = 23): 0 n (%)
- Skin and subcutaneous tissue disorders, Number of Events ([7]; TEAE, SOC, n = 23): 0
- Skin and subcutaneous tissue disorders, Number of Subjects ([7]; TEAE, SOC, n = 23): 0 n (%)
- Any AE, Number of Events [7, 9]: 16
- Any AE, Number of Subjects [7, 9]: 9 (39.1) n (%)
- participants who discontinued study participation owing to TEAEs ([7]; n = 23): No participants
- TEAE related to study treatment ([7]; one related TEAE in the group): mild application site pruritus
